MrgX1 antagonist: antagonists of human MrgX1 receptor, primary screen, HEK293 cells, Fluo-4 calcium flux; Mas-related G-protein coupled receptor member X1 (Homo sapiens), Q96LB2; BAM8-22 antagonism; hits give low values; B-score at 10 µM; actives 1.3% (n = 310,000); AID 588676, 2011;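 active = calcium-response B-score plate-corrected more than 3 library SD below zero, starting fluorescence within 5 deviations, no agonist response on first addition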;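 also: peak minus trough fluorescence over baseline after final BAM8-22 challenge near maximal dose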
Target sequence (Q96LB2 whole entry, looked up): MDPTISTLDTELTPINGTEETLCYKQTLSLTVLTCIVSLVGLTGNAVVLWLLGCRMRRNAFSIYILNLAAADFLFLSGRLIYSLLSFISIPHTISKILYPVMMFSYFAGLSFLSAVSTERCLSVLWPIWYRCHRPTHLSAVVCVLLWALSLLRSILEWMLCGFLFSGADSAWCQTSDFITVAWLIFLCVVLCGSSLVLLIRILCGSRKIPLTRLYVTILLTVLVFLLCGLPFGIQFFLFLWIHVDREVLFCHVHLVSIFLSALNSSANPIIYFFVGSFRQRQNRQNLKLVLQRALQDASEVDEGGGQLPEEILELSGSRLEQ
MrgX1 agonist: agonists of human MrgX1 receptor, primary screen, HEK293 cells, Fluo-4 calcium flux; AID 588627, 2011; Mas-related G-protein coupled receptor member X1 (Homo sapiens), Q96LB2; actives 0.44% (n = 310,000); Fluo-4 calcium fluorescence, agonist mode; hits give high values; B-score at 10 µM;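 active = calcium response B-score plate-corrected fluorescence ratio at least 3 library SD, with starting fluorescence B-score inside 5 SD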
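Assay system: MrgX1-expressing HEK293 cells / Amount: fifteen thousand cells per well / Doses: test compound in the initial addition of three / Timing: cells plated overnight, dye loaded 0.5 h 37 °C, 0.5 h room temperature / Technique: kinetic calcium dye fluorescence, Fluo-4 NW / Control set: positive and negative controls per plate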
MrgX1 PAM: positive allosteric modulators of MrgX1, primary screen, HEK293 cells, Fluo-4 calcium flux; Mas-related G-protein coupled receptor member X1 (Homo sapiens), Q96LB2; FDSS; hits give high values; B-score at 10 µM; actives 0.63% (n = 310,000); AID 588675, 2011;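 active = plate-corrected calcium response at least 3 library SD above typical, normal starting fluorescence, not activating the receptor alone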;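 also: compound read alongside a low EC10 to EC30 dose of BAM8-22 agonist; peak minus trough fluorescence over baseline measured at the second addition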
RGS4 pot: RGS4 potentiators or activators, primary screen, cell-based, HEK293 M3R inducible RGS4, calcium flux | B-score at 10 µM | carbachol calcium flux Fluo4; hits give low values | actives 0.92% (n = 310,000) | AID 463111, 2010;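 active = B-score of the integrated calcium signal more than 4 SD below the library mean, with starting fluorescence not abnormally high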;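 also: negative B-score means reduced calcium response which marks RGS4 activation or potentiation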
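Assay system: HEK293 FlpIn-TREx cells, stable M3R, doxycycline-inducible RGS4 / Probe or stimulus: carbachol, ECmax concentration / Times: overnight RGS4 induction, 30 min dye load 37 °C, 20 min compound RT / Signal: kinetic calcium fluorescence imaging with Fluo4-AM dye, 2 µM / Measure: Agonist-evoked peak-minus-minimum fluorescence over baseline, integrated ratio, B score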
RGS4 block: RGS4 inhibitors, primary screen, cell-based, HEK293 M3R inducible RGS4, calcium flux; Fluo-4 calcium flux; hits give high values; triggered by carbachol at its EC20; B-score at 10 µM; actives 0.45% (n = 310,000); AID 463165, 2010;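 active = B-score, a plate-corrected calcium signal, over three deviations above library mean, with baseline fluorescence within five deviations of library mean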;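 also: RGS4 expression induced by doxycycline in cells with stable M3 receptor; B-score is computed from the integrated fluorescence ratio over baseline after carbachol; higher B-score means a larger calcium signal and so more RGS4 inhibition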
Target sequence (P49798 whole entry, looked up): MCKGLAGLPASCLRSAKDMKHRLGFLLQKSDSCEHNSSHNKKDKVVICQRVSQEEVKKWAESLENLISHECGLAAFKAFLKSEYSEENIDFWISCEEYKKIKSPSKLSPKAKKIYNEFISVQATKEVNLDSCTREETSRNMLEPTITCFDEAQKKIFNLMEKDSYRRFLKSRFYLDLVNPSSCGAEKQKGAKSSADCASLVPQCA
Each line names hits and unclear results; the compound was inactive in the other large screens. Only some compounds are listed: those with a hit (about 3.5% of all), similar ones and a draw of the others.

CCc1ccc(N2CC(O)(c3cccs3)[N+]3=C2SCCC3)cc1 (stereo unspecified)	RGS4 pot -7.5
O=C1C2C3C=CC(C4CC34)C2C(=O)N1/N=C/c1ccc(-c2ccc(Cl)cc2[N+](=O)[O-])o1 (stereo unspecified)	RGS4 pot -8.5
CN(C)CCCNC(NC(=O)/C=C/c1ccccc1)C(Cl)(Cl)Cl (stereo unspecified)	none
Clc1ccc(OCCCCN2CCCCC2)cc1	RGS4 pot -7.1
Cc1c(-n2cc(C(=O)c3cc(F)ccc3O)cc(C#N)c2=O)c(=O)n(-c2ccccc2)n1C	MrgX1 PAM 6.7
Cc1ccc(C2Oc3ccccc3C3=C2C(c2cccs2)n2ncnc2N3)cc1 (stereo unspecified)	RGS4 pot -7.3
COc1ccc(CNC(=O)C2CCC(CNc3nc(=S)[nH]c4ccccc34)CC2)cc1 (stereo unspecified)	MrgX1 PAM 12
CCn1ccnc1CN1CCc2c([nH]c3ccccc23)C1C1CCCCC1 (stereo unspecified)	RGS4 pot -7.6
CCN(CC)S(=O)(=O)c1cc(NC(=O)CNc2cccc(S(=O)(=O)N3CCCC3)c2)ccc1C	none
O=C(CC(Sc1ccc(Br)cc1)C(=O)O)c1ccc(Br)cc1 (stereo unspecified)	RGS4 block 6.93
COc1ccc(OC)c(C2=Nn3c(nnc3C3CCCCC3)SC2)c1	none
O=C(NCc1ccccc1Cl)C(=O)NCC1OCCN1S(=O)(=O)c1cccs1 (stereo unspecified)	none
CCCCn1nc(NS(=O)(=O)c2cccc3nonc23)c2cc3cccc(C)c3nc21	MrgX1 PAM 7.1
C=CCNCc1ccc(C(=O)NCCCCCCC)cc1[N+](=O)[O-]	none
OCCCCNCc1ccc(OCc2ccc(Cl)cc2)cc1	RGS4 pot -7.3
O=C(CN1C(=O)CC(c2ccccc2)S(=O)(=O)c2ccccc21)N1CCCCC1 (stereo unspecified)	none
N#CCCn1cc(C(=O)O)c(-c2ccc3ccccc3c2)n1	none
Cc1nc2ccccn2c1/C(O)=C1\C(=O)C(=O)N(CCCN(C)C)C1c1ccc(F)cc1 (stereo unspecified)	MrgX1 antagonist -4.8 (no result: RGS4 pot, RGS4 block)
CC(C)Oc1ccc(OCCCN2CCCCCC2)cc1	RGS4 pot -7.2
CN(C)CCC(=O)C(Cc1ccccc1)c1ccccc1 (stereo unspecified)	none
O=C(NCCCN1CCOCC1)c1cc(-c2ccc(Cl)s2)nc2ccccc12	MrgX1 antagonist -7.4
COc1cc(OC)c(NC(=O)c2cncn2-c2ccc(F)cc2)cc1Cl	none
COc1ccc(N2CC(NS(=O)(=O)c3ccc(F)cc3)CC2=O)cc1 (stereo unspecified)	none
CCOC(=O)NC(=O)COC(=O)CNC(=O)c1ccc(OCC)c(OCC)c1	MrgX1 PAM 8.9
O=C(CN1C(=O)/C(=C\c2ccccc2Cl)Oc2ccccc21)NCc1cccnc1	none
COc1ccc(S(=O)(=O)Cc2ccc(C(=O)NCCc3cc(OC)ccc3OC)o2)cc1	MrgX1 PAM 7.5
Cn1c(Sc2ccccc2Cl)c(C=O)c2ccccc21	RGS4 pot -8.54
O=C(CC1SC(=Nc2ccccc2)N(CCCO)C1=O)Nc1ccc(Cl)cc1 (stereo unspecified)	MrgX1 antagonist -4.59, RGS4 pot -9.07
Cc1sc2ncn(CC(=O)N3CCN(c4ccccc4)CC3)c(=O)c2c1S(=O)(=O)N1CCOCC1	none
COc1ccc(-c2nc3ccccc3nc2-c2ccc(OC)cc2)cc1	RGS4 pot -7
CCOc1ccc(C(=O)Nc2cc(-c3nc4ccccc4[nH]3)ccc2C)cc1[N+](=O)[O-]	RGS4 pot -7.1
Cc1nnc(N/N=C/c2ccc(Br)cc2)n1N	MrgX1 PAM 18
CCCCCN(C(=O)CCC(=O)OCC(=O)c1ccc(CCC)cc1)c1c(N)n(CCCC)c(=O)[nH]c1=O	none
Cc1ccccc1OCc1occc1C(=O)Nc1cccc(-n2cnnn2)c1	none
COc1ccccc1-n1c2c(cc(C(=O)N3CCC(C)CC3)c1=O)C(=O)CC(C)(C)C2	MrgX1 PAM 8.6
CCC(C(=O)NCc1ccc(F)cc1)N(Cc1cccs1)C(=O)c1snc(C(N)=O)c1N (stereo unspecified)	none
CCN(CC)CCNC(=O)c1ccc(NC(=O)c2cn(-c3ccccc3)nc2-c2cccs2)cc1	RGS4 pot -8.07
O=C(NCCc1ccccc1)c1ccc2nc(-c3ccco3)c(-c3ccco3)nc2c1	MrgX1 antagonist -7.9
COc1cccc2cc(C(=O)CS(=O)(=O)c3ccc(C(C)(C)C)cc3)c(=O)oc12	none
O=C(NC1CCCCCC1)c1cc(=O)[nH]c2ccc(S(=O)(=O)N3CCOCC3)cc12	none
Cc1cc(C)nc(SCC(=O)c2ccc([N+](=O)[O-])cc2)n1	MrgX1 antagonist -6.1
CCn1ncc([N+](=O)[O-])c1C(=O)Nc1c(C)nn(Cc2ccc(F)cc2)c1C	none
O=C(NC(O)C(=O)c1ccc(F)cc1)c1ccc(F)cc1 (stereo unspecified)	none
O=[N+]([O-])c1ccc(NC(=S)NCCc2ccc(Cl)cc2)cc1	MrgX1 antagonist -6
O=c1c2ccccc2ncn1-c1ccccc1[N+](=O)[O-]	MrgX1 PAM 13
NC(=O)CC(NC(=O)Cc1ccc(Cl)cc1)c1ccc(NC2CCCCCC2)c([N+](=O)[O-])c1 (stereo unspecified)	none
O=c1c(Cl)c(N2CCOCC2)cnn1-c1nc2ccccc2[nH]1	MrgX1 antagonist -7.07
O=C1NC(=S)S/C1=C/c1ccc(N2CCOCC2)o1	none
COc1ccc(N(CC(=O)NCCSc2ccccn2)S(=O)(=O)c2ccccc2)c(OC)c1	none
COc1ccc(C(=O)NNC(=S)NC(=O)c2ccc(Cl)cc2)cc1	MrgX1 agonist 122, RGS4 pot -8
CCCC1(c2ccccc2)NC(=O)N(CC(=O)c2[nH]c(C)c(C(=O)OCC)c2C)C1=O (stereo unspecified)	none
Cc1nn(C)c(C)c1NC(=O)c1ccccc1NC(=O)Nc1ccccc1	none
CN(C(=O)c1cc(COc2ccc(F)cc2Cl)on1)C1CCCc2ccccc21 (stereo unspecified)	RGS4 pot -7.2
CCOc1ccccc1NC(=O)C1(S(=O)(=O)c2ccc(Cl)cc2)CC1	RGS4 pot -7
CCCCN(C(=O)COC(=O)COc1c(C)cc(C)cc1C)c1c(N)n(CCC)c(=O)[nH]c1=O	MrgX1 antagonist -8.25
CC1(C)CC(=O)C(N=Nc2ccc(-c3ccccc3)cc2)=C(O)C1	none
CC(=O)CCc1oc2c([N+](=O)[O-])cccc2c1-c1ccc(C)o1	none
COc1ccc2c(c1)cc1n2CCN2CCCN=C12	none
N#CC1=C(N)Oc2n[nH]c(-c3ccccc3)c2C12C(=O)Nc1ccccc12 (stereo unspecified)	none
CCN(CC)c1ccc(/C=C(\C#N)c2ccccn2)cc1	MrgX1 antagonist -9.1

Assay outcomes deposited in PubChem by Johns Hopkins Ion Channel Center.
